According to the M2OR odorant receptor database:

What follows are compounds tested against T1, UniProt Q7TR79. Settings: stereoisomer not certain.
T1 sequence (whole entry): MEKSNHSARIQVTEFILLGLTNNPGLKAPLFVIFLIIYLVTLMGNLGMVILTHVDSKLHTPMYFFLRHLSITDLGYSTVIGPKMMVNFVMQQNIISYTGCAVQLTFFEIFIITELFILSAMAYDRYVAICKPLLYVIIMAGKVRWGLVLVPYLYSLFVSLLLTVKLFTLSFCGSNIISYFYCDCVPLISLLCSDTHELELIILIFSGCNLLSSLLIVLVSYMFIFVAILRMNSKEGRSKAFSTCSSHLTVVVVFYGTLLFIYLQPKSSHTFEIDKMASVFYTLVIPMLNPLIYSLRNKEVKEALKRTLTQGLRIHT
Method in brief: (§1)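 Assay methods differ from source to source, frequently being transient luciferase assays in mammalian cell lines. For each receptor–molecule pair, the label responsive (active) applies when the original authors judged the measured signal statistically different from baseline, and non-responsive (inactive) applies otherwise.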

Odorant receptor agonist call, inactive:
CCCCCOC(=O)CC
C=C(C)C1CCC(C)C(O)C1 (stereo unspecified)
CC(CC=O)CCCC(C)(C)O (stereo unspecified)
CCc1nccnc1CC
CCC(C)c1nccnc1OC (stereo unspecified)
CCCC=O
CCCCCCCCC=CC=O
Cc1ccc(C(C)C)c(O)c1
c1ccc2ncccc2c1
Cc1c(C)c(C)c(C=O)c(C)c1C
CCCCCCC(C)O (stereo unspecified)
CCCO
CNc1ccccc1C(=O)OC
Cc1ccccc1OC(=O)C(C)C
CSSSC
COc1ccccc1
O=C(O)C1CCC1
CCCCCCCCOC=O
CCCCCC(C=O)=Cc1ccccc1
CCCCCCCCCC=CC=O
Cc1occc1SSc1ccoc1C
COc1nccnc1C
COC(OC)c1ccccc1
CC1(C)CC(=O)CC(=O)C1
CCCCCCC(C=O)=Cc1ccccc1
C=C1C2CCC(C2)C1(C)C (stereo unspecified)
CC(=O)OCc1ccc2c(c1)OCO2
CC(=O)OCCc1ccccc1
CC=Cc1ccc(OC)cc1
CCCCCCCOC(=O)C(C)C
OCCc1ccccc1
CC(C)=CCCC(C)=CCOC(=O)C(C)C
CCOC(=O)CC(C)C

Each compound was assayed against T2, UniProt Q7TRX0. Settings: stereoisomer not certain.
T2 sequence (whole entry): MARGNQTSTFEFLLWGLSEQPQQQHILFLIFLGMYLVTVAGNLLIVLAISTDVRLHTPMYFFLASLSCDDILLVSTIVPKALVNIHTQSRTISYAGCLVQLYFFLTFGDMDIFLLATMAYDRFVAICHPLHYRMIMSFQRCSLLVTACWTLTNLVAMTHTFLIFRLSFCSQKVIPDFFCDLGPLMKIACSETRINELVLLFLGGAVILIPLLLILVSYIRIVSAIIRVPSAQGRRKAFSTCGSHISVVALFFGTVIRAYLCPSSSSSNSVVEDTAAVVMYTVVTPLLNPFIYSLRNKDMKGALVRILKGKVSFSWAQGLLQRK
Method in brief: as §1

Odorant receptor agonist call, inactive:
CCCCCOC(=O)CC
C=C(C)C1CCC(C)C(O)C1 (stereo unspecified)
CC(CC=O)CCCC(C)(C)O (stereo unspecified)
CCc1nccnc1CC
CCC(C)c1nccnc1OC (stereo unspecified)
CCCC=O
CCCCCCCCC=CC=O
Cc1ccc(C(C)C)c(O)c1
c1ccc2ncccc2c1
Cc1c(C)c(C)c(C=O)c(C)c1C
CCCCCCC(C)O (stereo unspecified)
CCCO
CNc1ccccc1C(=O)OC
Cc1ccccc1OC(=O)C(C)C
CSSSC
COc1ccccc1
O=C(O)C1CCC1
CCCCCCCCOC=O
CCCCCC(C=O)=Cc1ccccc1
CCCCCCCCCC=CC=O
Cc1occc1SSc1ccoc1C
COc1nccnc1C
COC(OC)c1ccccc1
CC1(C)CC(=O)CC(=O)C1
CCCCCCC(C=O)=Cc1ccccc1
C=C1C2CCC(C2)C1(C)C (stereo unspecified)
CC(=O)OCc1ccc2c(c1)OCO2
CC(=O)OCCc1ccccc1
CC=Cc1ccc(OC)cc1
CCCCCCCOC(=O)C(C)C
OCCc1ccccc1
CC(C)=CCCC(C)=CCOC(=O)C(C)C
CCOC(=O)CC(C)C
